This note sets out measurements from ChEMBL document CHEMBL3784986, “Discovery and Characterization of Biased Allosteric Agonists of the Chemokine Receptor CXCR3” (J Med Chem, 2016).

Data set [1] concerns the target T1, C-X-C chemokine receptor type 3 (Homo sapiens) (UniProt P49682).
T1 sequence (whole entry): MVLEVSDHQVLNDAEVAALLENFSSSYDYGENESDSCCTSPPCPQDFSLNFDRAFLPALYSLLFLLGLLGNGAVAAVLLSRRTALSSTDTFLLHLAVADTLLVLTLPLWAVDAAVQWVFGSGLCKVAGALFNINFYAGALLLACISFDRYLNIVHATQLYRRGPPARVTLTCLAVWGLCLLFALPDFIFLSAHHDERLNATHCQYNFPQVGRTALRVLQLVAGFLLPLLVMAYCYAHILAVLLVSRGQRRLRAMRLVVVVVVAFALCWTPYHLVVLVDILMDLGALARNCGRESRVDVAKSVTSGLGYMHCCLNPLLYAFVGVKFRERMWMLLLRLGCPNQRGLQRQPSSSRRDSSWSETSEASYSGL
Nature of the data set: Positive allosteric modulation of human CXCR3 expressed in HEK293T cell membranes after 30 mins by [35S]GTPgammaS incorporation assay relative to CXCL11. In kind it is functional. Particulars: HEK-293T. An outline of the steps: (§1)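 Membranes from HEK293 cells stably expressing CXCR3 (30 µg/mL protein) in 20 mM HEPES, 10 mM MgCl2, 100 mM NaCl, 100 mg/L saponin, pH 7.4. Compound plus 1 µM GDP preincubated 30 min at 37 °C, then 0.10 nM [35S]GTPγS added for 30 min at 37 °C. Filtered on GF/B and counted. Efficacy expressed as % of CXCL11. Three experiments in triplicate, pEC50 by nonlinear regression.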
(Binding of GTPγS marks nucleotide exchange on a G protein.)

Data set [2] has as its target T1, C-X-C chemokine receptor type 3 (Homo sapiens). The data set can be described thus: Positive allosteric modulation of ProLink1-tagged wild type CXCR3 (unknown origin) expressed in HEK293T cells assessed as beta-arrestin-2 recruitment incubated for 4 hrs by chemiluminescence-based microplate reader method relative to CXCL11. In kind it is cell-based. Particulars: HEK-293T. An outline of the steps: (§2)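 HEK293 cells stably expressing β-gal enzyme acceptor, transiently transfected with PK1- or PK2-tagged wild-type CXCR3, 2000 cells/well, grown overnight at 37 °C. Compounds or CXCL11 in PBS pH 7.4 with 0.20% BSA added for 4 h. Detection mix 60 min at room temperature, then chemiluminescence read. Efficacy expressed as % of CXCL11 effect. Two to three experiments in triplicate.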

The target is the same in data set [3]. The data set can be described thus: Positive allosteric modulation of ProLink2-tagged wild type CXCR3 (unknown origin) expressed in HEK293T cells assessed as beta-arrestin-2 recruitment incubated for 4 hrs by chemiluminescence-based microplate reader method relative to CXCL11. In kind it is cell-based. The settings on record: HEK-293T. The essentials:
as §2

For data set [4] the target is unchanged. Nature of the data set: Induction of FLAG-tagged CXCR3 (unknown origin) internalization expressed in HEK293T cells at 10 uM after 60 mins by ELISA. Particulars: HEK-293T. In kind it is cell-based. The essentials:
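FLAG-CXCR3-transfected HEK293T cells replated on poly-D-lysine. At 48 h, serum-free DMEM with compound (10 µM) or CXCL11 (100 nM) for 1 h at 37 °C. Cells fixed in 4% formaldehyde. Surface receptor detected with anti-FLAG antibody and peroxidase-conjugated anti-mouse IgG, o-phenylenediamine substrate, stopped with 1M H2SO4, absorbance at 492 nm.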

The target is the same in data set [5]. Nature of the data set: Inhibition of CXCL10-mediated activation of human CXCR3 expressed in HEK cells. The format is cell-based. Particulars: HEK293.
For data set [6] the target is unchanged. The data set can be described thus: Displacement of [125I]CXCL11 from human CXCR3 isoform 1 expressed in African green monkey COS7 cells at 1 uM after 3 hrs by liquid scintillation counting method. The format is cell-based. Particulars: COS-7. The essentials:
(§3)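 Cells washed in 50 mM HEPES/5 g/L BSA and chilled 15 min at 4 °C. Ligands added, then 10-15 pM [125I]CXCL11 (Chloramine-T labelled, HPLC-purified). Incubation 3 h at 4 °C, washes, bound radioactivity read by liquid scintillation.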
(In general: Loss of bound radioactivity is the signal in a displacement assay; it reports binding, not function.)

Data set [7] has the same target. Nature of the data set: Induction of C-terminal eGFP-tagged CXCR3 (unknown origin) internalization expressed in HEK293T cells at 1 to 10 uM after 60 mins by scanning laser confocal microscopy. In kind it is cell-based. The settings on record: HEK-293T. An outline of the steps: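 HEK293T cells transiently transfected with C-terminally eGFP-tagged CXCR3, moved to poly-L-lysine coverslips at 24 h. Two days post-transfection, treated 60 min at 37 °C with compound (10 µM and 1 µM) or 100 nM CXCL11. Fixed in 4% paraformaldehyde and imaged by confocal laser scanning microscopy.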

Data set [8] shares this target. Nature of the data set: Inhibition of CXCL11-mediated activation of human CXCR3 expressed in HEK cells. In kind it is cell-based. Particulars: HEK293.
Data set [9] shares this target. Nature of the data set: Positive allosteric modulation of CXCR3 (unknown origin) expressed in HEK293 cells assessed as induction of cell migration at 100 nM after 5 hrs by transwell migration assay relative to control. In kind it is cell-based. The essentials: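 HEK293 cells transiently transfected with CXCR3 by calcium phosphate, used 48 h later, serum-starved. Compound placed in lower (source) chamber in 0.2% serum DMEM. Cells (1 × 10^5/well) in upper chamber, 5 h migration at 37 °C. Crystal-violet-stained migrated cells counted in 5 predefined areas and compared with buffer control.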

The target is the same in data set [10]. The data set can be described thus: Positive allosteric modulation of human CXCR3 expressed in HEK293T cell membranes after 30 mins by [35S]GTPgammaS incorporation assay. In kind it is functional. The settings on record: HEK-293T. An outline of the steps: as §1
For data set [11] the target is unchanged. The data set can be described thus: Displacement of [125I]CXCL11 from human CXCR3 isoform 1 expressed in African green monkey COS7 cells after 3 hrs by liquid scintillation counting method. Particulars: COS-7. In kind it is cell-based. The essentials: as §3
Data set [12] can be described thus: Cytotoxicity against HEK293T cells expressing CXCR3 at 10 uM incubated overnight by ApoTox-Glo Triplex assay. In kind it is cell-based. The settings on record: human, hek-293t. An outline of the steps: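 10,000 HEK293T cells stably expressing CXCR3 incubated overnight with compound at 10 µM. ApoTox-Glo triplex. Viability read by fluorescence at 400Ex/505Em (GF-AFC) and cytotoxicity at 485Ex/520Em (bis-AAF-R110), each after a 30 min reagent step. Caspase-3/7 luminescence then read after a further 30 min.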

In data set [13] the target is T1, C-X-C chemokine receptor type 3 (Homo sapiens). The data set can be described thus: Antagonist activity at CXCR3 (unknown origin) expressed in HEK293 cells assessed as inhibition of CXCL11-mediated cell migration after 5 hrs by transwell migration assay. The format is cell-based. The essentials: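 CXCR3-transfected HEK293 cells (calcium phosphate, used 48 h post-transfection), serum-starved, pre-incubated 15 min with compound. Compound present in both upper chamber (1 × 10^5 cells/well, 0.2% serum DMEM) and lower chamber containing CXCL11. Migration 5 h at 37 °C. Migrated cells fixed in 3.7% formaldehyde, stained with crystal violet, counted in 5 predefined areas.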

For data set [14] the target is unchanged. Nature of the data set: Effect on CXCL11-induced beta-arrestin-2 recruitment to wild type CXCR3 (unknown origin) expressed in HEK293T cells at 10 to 1000 nM incubated for 4 hrs by chemiluminescence-based microplate reader method. The format is cell-based. Particulars: HEK-293T. (Activated receptors often draw arrestin, which recruitment assays turn into a signal.)

The target is the same in data set [15]. The data set can be described thus: Positive allosteric modulation of ProLink1-tagged wild type CXCR3 (unknown origin) expressed in HEK293T cells assessed as beta-arrestin-2 recruitment at 10 uM incubated for 4 hrs by chemiluminescence-based microplate reader method. The format is cell-based. Particulars: HEK-293T. The essentials:
as §2

Data set [16] shares this target. Nature of the data set: Positive allosteric modulation of ProLink1-tagged wild type CXCR3 (unknown origin) expressed in HEK293T cells assessed as beta-arrestin-2 recruitment incubated for 4 hrs by chemiluminescence-based microplate reader method. The format is cell-based. Particulars: HEK-293T. The essentials:
as §2

Active and inactive are the calls of the source. The calls are words filed in the database; no cut-off is given here.

As to `CC(C)(C)OC(=O)N[C@@H](CCCCNC(=O)[C@@H]1Cc2ccccc2CN1C(=O)CCC(=O)c1ccccc1)C(=O)NCC(c1ccccc1)c1ccccc1`, the Efficacy result in data set [1] is “inactive”. Besides, the Efficacy in data set [2] is 30%; in [3], 66%. Moreover, the result in data set [4] and in data set [7] was Active. The inhibition entry in [5], in data set [6], in data set [8], in [11] and in data set [13] was “inactive” throughout. Also, the fold change (FC) in data set [9] worked out at 0.25. In addition, the pEC50 result in data set [10] was “inactive”. Besides, the Activity result in data set [12] is “Non-toxic”. Further, the outcome in data set [14] was inactive.

With `CC(C)(C)OC(=O)NCCCC[C@H](NC(=O)[C@@H]1Cc2ccccc2CN1C(=O)CCC(=O)c1ccccc1)C(=O)NCC(c1ccccc1)c1ccccc1`, the Efficacy in [1] is 47%. Further, the Activity in data set [15] is 70%.

`COc1ccc(C(=O)CCC(=O)N2Cc3ccccc3C[C@H]2C(=O)NCCCC[C@H](NC(=O)OC(C)(C)C)C(=O)NCC(c2ccccc2)c2ccccc2)cc1` registered an Efficacy in data set [1] of 50%. The Efficacy entry in data set [2] is “inactive”. For the same compound, the inhibition result in data set [5], in data set [6], in data set [8], in [11] and in data set [13] was “inactive” each time. Moreover, in [7], the outcome was inactive. Moreover, in data set [9], the fold change (FC) came out at 0.25. Moreover, the pEC50 result in data set [16] is “inactive”. In addition, the Activity result in data set [12] was “Non-toxic”.

Regarding `CC(C)(C)OC(=O)N[C@@H](CCCCNC(=O)[C@@H]1Cc2ccccc2CN1C(=O)CCC(=O)N1CCCCC1)C(=O)NCC(c1ccccc1)c1ccccc1`, the Efficacy entry in data set [1] and in data set [2] was “inactive” each time. For the same compound, the inhibition result in data set [5] and in [8] was “inactive” in each case. Also, the pEC50 entry in [16] and in data set [10] was “inactive” each time.

For `CC(C)(C)OC(=O)N[C@@H](CCCCNC(=O)[C@@H]1Cc2ccccc2CN1C(=O)CCC(=O)c1ccco1)C(=O)NCC(c1ccccc1)c1ccccc1`, the Efficacy entry in data set [1] and in data set [2] was “inactive” throughout. In addition, the inhibition result in [5] and in data set [8] was “inactive” throughout. Also, the pEC50 result in data set [16] and in data set [10] was “inactive” throughout.

As for `CN1CCN(C(=O)CCC(=O)N2Cc3ccccc3C[C@H]2C(=O)NCCCC[C@H](NC(=O)OC(C)(C)C)C(=O)NCC(c2ccccc2)c2ccccc2)CC1`, the Efficacy result in data set [1] and in data set [2] was “inactive” each time. The inhibition entry in [5] and in data set [8] was “inactive” each time. Also, the pEC50 result in data set [16] and in data set [10] was “inactive” throughout.
